The list is not random: actives were taken first. Their share in the collection is about 2.3%.
COUP-TFII inh: inhibitors of human COUP-TFII (NR2F2) | P24468 | HEK293T NGFI-A luciferase reporter, luminescence | inhibition, % at 8.6 µM | 370,000 compounds, 0.7% hits;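 active = inhibition above a per-plate cutoff, mean inhibition of test wells between control levels plus 3 SD, cut at about 38% in these data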;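 note: cells cotransfected with COUP-TFII expression vector driving the NGFI-A reporter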
Target sequence (P24468 whole entry, looked up): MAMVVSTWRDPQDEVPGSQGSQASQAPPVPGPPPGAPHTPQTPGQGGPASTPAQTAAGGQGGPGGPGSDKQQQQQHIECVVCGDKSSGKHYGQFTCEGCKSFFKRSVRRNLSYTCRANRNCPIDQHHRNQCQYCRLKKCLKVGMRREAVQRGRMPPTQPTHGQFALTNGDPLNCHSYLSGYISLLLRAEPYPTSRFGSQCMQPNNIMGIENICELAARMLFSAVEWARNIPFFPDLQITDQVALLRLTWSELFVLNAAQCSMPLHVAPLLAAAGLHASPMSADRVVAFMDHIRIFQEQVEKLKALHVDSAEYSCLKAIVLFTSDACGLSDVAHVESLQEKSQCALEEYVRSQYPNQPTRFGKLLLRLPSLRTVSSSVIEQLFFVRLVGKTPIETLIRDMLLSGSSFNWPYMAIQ
NR2E3 ag-1: agonists of human nuclear receptor NR2E3; GST-NR2E3/biotin-RetCOR TR-FRET, 1536-well; 320,000 compounds, 0.12% hits; inhibition of corepressor binding, % at 4.78 µM; Q9Y5X4;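 active = percent inhibition above the cutoff of mean plus 3 SD of all tested compounds, set per screening campaign, cut at about 20% in these data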
Target sequence (Q9Y5X4 whole entry, looked up): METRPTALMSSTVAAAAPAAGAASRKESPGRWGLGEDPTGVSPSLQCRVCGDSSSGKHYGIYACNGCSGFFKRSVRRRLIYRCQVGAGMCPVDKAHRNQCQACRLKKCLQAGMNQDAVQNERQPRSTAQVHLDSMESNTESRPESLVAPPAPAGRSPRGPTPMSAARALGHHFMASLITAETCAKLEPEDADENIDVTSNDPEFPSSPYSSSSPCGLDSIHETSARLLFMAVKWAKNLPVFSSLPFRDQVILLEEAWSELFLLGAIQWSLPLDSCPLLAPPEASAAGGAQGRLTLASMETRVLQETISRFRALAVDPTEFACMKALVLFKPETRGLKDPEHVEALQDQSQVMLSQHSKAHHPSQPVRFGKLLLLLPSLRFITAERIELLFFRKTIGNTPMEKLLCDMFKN
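Format: 1536-well format; test system: GST-NR2E3 and biotin-RetCOR proteins; read-out basis: percent inhibition of TR-FRET ratio; timing: 5 h incubation at 4 °C; detection: time-resolved FRET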
CHT allo act: human CHT allosteric activation. Q9GZV3. AID 488977. 310,000 compounds, 0.49% hits. CHT-expressing cells, membrane potential dye, choline EC20; active compounds read high; LV-AA mutant CHT in HEK293 cells. B-score at 10 µM;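 active = initial fluorescence not abnormally high and integrated response B-score, plate-corrected, over 3 SD above library mean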
CHT block: inhibits the human high affinity choline transporter. CHT-expressing cells, membrane potential dye, choline response; active compounds read low. Q9GZV3. 310,000 compounds, 0.86% hits. B-score at 10 µM;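 active = B-score over 3 SD under the library average, and starting fluorescence ratio not unusually high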;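 note: choline stimulus applied at its EC90 after an EC20 pre-addition; B-score computed on integrated fluorescence ratio after choline addition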
NR2E3 ag-2: activates human NR2E3 receptor; AID 602229; inhibition of corepressor binding, % at 3.98 µM; Q9Y5X4; 360,000 compounds, 0.35% hits; CHO-S Gal4-NCOR/VP16-NR2E3 two-hybrid, luciferase;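 active = inhibition above the mean of all tested compounds plus 3 SD, cut at about 70% in these data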;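 note: higher means lower luciferase signal from less NR2E3 corepressor binding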
GalR3 antag: human GalR3 antagonism | HEK293 GalR3-CNG cAMP membrane potential fluorescence; galR3 body fused to GalR1 C-terminus | inhibition, % at 3 µM | 360,000 compounds, 0.44% hits | AID 651719;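 active = inhibition above the screen-wide average plus 3 SD, cut at about 13% in these data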;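 note: forskolin and galanin both at EC90 stimulate the cells; cAMP rise reported by CNG channel membrane potential dye signal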
GalR3 conf: confirmation of human galanin receptor 3 antagonists; HEK293 GalR3 CNG cAMP biosensor, membrane potential fluorescence; galR3 fused to GalR1 carboxy tail; challenged with forskolin and galanin at EC90; inhibition, % at 3 µM; 1,600 compounds, 59% hits; AID 652245; shares compounds with GalR3 antag;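 active = inhibition above the primary screen's cutoff, the mean inhibition of all screened compounds plus 3 SD, cut at about 13% in these data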
HEK-CNG parental: acts as nonspecific agonist in parental HEK-CNG cells; shares compounds with GalR3 antag; HEK293-CNG parental cells, cAMP membrane potential fluorescence; normalised: DMSO wells 0%, forskolin wells 100%; activation, % at 3 µM; 1,600 compounds, 10% hits; AID 652268; in the data active = activation above about 1.3%
Each line names hits and unclear results; the compound was inactive in the other large screens (follow-up assays come after a bar, where shown).

Cc1cc(C2C(C#N)=C(N)Oc3n[nH]c(C)c32)c(C)s1 (stereo not given)	none
C/C(=N\Nc1ccccn1)c1ccc(OC(F)F)cc1	none
CC1CCCc2sc3nc(N4CCN(CCO)CC4)n4ncnc4c3c21 (stereo not given)	GalR3 antag 22.4 | GalR3 conf 42.6 | HEK-CNG parental 1.9
COc1cc2c(cc1OC)-c1cc(Nc3ccc(C)cc3)nc(=O)n1CC2	GalR3 antag 45.0 | GalR3 conf 58.8 | HEK-CNG parental inactive
Cc1cc(N2CCCCC2)nc(N2CCOCC2)n1	none
CSc1ccc(C#N)cc1NC(=O)c1ccccc1C	GalR3 antag 15.3 | GalR3 conf 13.0 | HEK-CNG parental inactive
CCOc1cc(/C=N/NC(N)=O)cc(Br)c1OCC(=O)Nc1ccccc1C	GalR3 antag 68.8 | GalR3 conf 39.7 | HEK-CNG parental inactive
CCOC(=O)N1CCN(C(=O)CSCc2ccc(Br)cc2)CC1	none (no result: GalR3 antag) | GalR3 conf inactive | HEK-CNG parental inactive
CNc1ccccc1/C(O)=C(\C#N)C(=O)NCc1cccs1	none (no result: NR2E3 ag-1, CHT allo act, CHT block, NR2E3 ag-2, GalR3 antag)
C[C@H]1CCCN1c1cccc2c1S(=O)(=O)N(C1CC1)CCCO2	none (no result: NR2E3 ag-1, CHT allo act, CHT block, NR2E3 ag-2, GalR3 antag)
Cc1ccccc1NC(=O)N1CCCC1C(=O)NCc1cccs1 (stereo not given)	none (no result: GalR3 antag) | GalR3 conf inactive | HEK-CNG parental inactive
COC(=O)[C@H]1C[C@@]2(C)c3ccccc3N(S(=O)(=O)c3ccccc3)[C@H]2N1C(=O)CNC1CCCCC1	none (no result: NR2E3 ag-1, CHT allo act, CHT block, NR2E3 ag-2, GalR3 antag)
Cn1cccc1[C@]1(O)C(=O)Nc2ccc(F)cc21	none (no result: NR2E3 ag-1, CHT allo act, CHT block, NR2E3 ag-2, GalR3 antag)
CCCc1ccc(C(=O)NC(=O)c2ccccc2O)cc1	GalR3 antag 13.3 | GalR3 conf 48.6 | HEK-CNG parental inactive
CN(CCCNC(=O)c1cn(C)c2ccc(S(=O)(=O)N(C)C)cc2c1=O)c1ccccc1	GalR3 antag 20 | GalR3 conf inactive | HEK-CNG parental inactive
O=[N+]([O-])c1ccc(NC(=S)N/C(=N/CS(=O)(=O)c2ccccc2)c2ccccc2)cc1	GalR3 antag 13 | GalR3 conf inactive | HEK-CNG parental inactive
O=C(COc1cc(Cl)c(Cl)cc1Cl)Nc1ccncc1	GalR3 antag 13.0 | GalR3 conf inactive | HEK-CNG parental inactive
Cc1ccc(-c2ccc(C(=O)Nc3ccccc3)o2)c2ccccc12	none
Cc1ccc(-n2c(COc3ccccc3)nnc2SCC(=O)Nc2ccccc2-c2ccccc2)cc1	none (no result: NR2E3 ag-1, CHT allo act, CHT block, NR2E3 ag-2, GalR3 antag)
O=C(OCc1cn(Cc2ccccc2)nn1)N1CCCC1	none (no result: NR2E3 ag-1, CHT allo act, CHT block, NR2E3 ag-2, GalR3 antag)
CCOC(=O)CSc1nc(C)c2cc(OC)ccc2n1	none
CC(OC(=O)CCN1C(=O)C2CC=CCC2C1=O)C(=O)Nc1cccc(Cl)c1 (stereo not given)	none
CCOc1cccc(Nc2cc3n(c(=O)n2)CCc2cc(OC)c(OC)cc2-3)c1	GalR3 antag 16.5 | GalR3 conf 56.2 | HEK-CNG parental inactive
Nc1[nH]n2c(=O)c3c(nc2c1N=Nc1ccccc1)CCCC3	GalR3 antag 61.4 | GalR3 conf 28.5 | HEK-CNG parental inactive
Cc1ccc(Cn2cc(CN(C)S(=O)(=O)c3ccccc3Br)nn2)cc1	none (no result: NR2E3 ag-1, CHT allo act, CHT block, NR2E3 ag-2, GalR3 antag)
NS(=O)(=O)c1ccc(O)c(NC(=O)c2ccc([N+](=O)[O-])cc2)c1	GalR3 antag 19.9 | GalR3 conf inactive | HEK-CNG parental inactive
CCCOc1nc2ccccc2cc1/C=C/C(=O)O	GalR3 antag 14 | GalR3 conf inactive | HEK-CNG parental inactive
O=C(O)c1ccc(C(=O)C(=O)c2ccccc2)cc1	none
CCCn1nc(C(=O)NNC(=O)CCCOc2ccc(C)cc2)c2ccccc2c1=O	GalR3 antag 85.5 | GalR3 conf 90.3 | HEK-CNG parental inactive
Cc1ccc(/C=C/C(=O)Nc2ccc(S(=O)(=O)Nc3ncccn3)cc2)cc1	GalR3 antag 13 | GalR3 conf inactive | HEK-CNG parental inactive
COc1ccc(C2/C=C\CN(C(=O)Nc3ccccc3)CC(=O)N2Cc2ccc(F)cc2)cc1 (stereo not given)	none
CCn1c2ccccc2c2cc(C3C(C#N)=C(N)Oc4n[nH]c(COC)c43)ccc21 (stereo not given)	GalR3 antag 41.3 | GalR3 conf 26.2 | HEK-CNG parental inactive
CSc1ccc(C=Nn2c(-c3cc(C)[nH]n3)n[nH]c2=S)cc1	none (no result: NR2E3 ag-1, CHT allo act, CHT block, NR2E3 ag-2, GalR3 antag)
CCn1ncc(C2=NOC(C(=O)NCc3ccccc3)C2)c1C (stereo not given)	GalR3 antag 16.0 | GalR3 conf 24.8 | HEK-CNG parental inactive
CCc1ccc(CC2S/C(=C(\C#N)C(C)=O)NC2=O)cc1 (stereo not given)	none
COc1ccc([N+](=O)[O-])cc1N(CC(O)CN(C)C)S(=O)(=O)c1ccc(C)cc1 (stereo not given)	none
CC(=O)N1CCN(c2ccc(NC(=S)NC(=O)COc3ccc(C(C)(C)C)cc3)cc2)CC1	GalR3 antag 29.8 | GalR3 conf 95.2 | HEK-CNG parental inactive
CCOc1ccc(-n2c(SCC(=O)Nc3ccc(S(=O)(=O)Nc4cc(C)nc(C)n4)cc3)nnc2-c2ccc(OC)cc2)cc1	none (no result: NR2E3 ag-1, CHT allo act, CHT block, NR2E3 ag-2, GalR3 antag)
COC(=O)[C@]12C[C@H](CC(=O)NCCc3ccccc3OC)C(=O)N(Cc3ccco3)C1=C[C@H](COCc1ccccc1)O[C@@H]2C	none (no result: NR2E3 ag-1, CHT allo act, CHT block, NR2E3 ag-2, GalR3 antag)
COc1cc(C2C3=C(CCCC3=O)Nc3ccc4ncccc4c32)ccc1O (stereo not given)	GalR3 antag 15.1 | GalR3 conf inactive | HEK-CNG parental inactive
C/C(C=NNC(=O)CSc1nc2ccccc2n1Cc1ccccc1Cl)=C\c1ccccc1	none (no result: NR2E3 ag-1, CHT allo act, CHT block, NR2E3 ag-2, GalR3 antag)
O=C(CSc1nnc(-c2cccs2)o1)Nc1cccc2ccccc12	none (no result: NR2E3 ag-1, CHT allo act, CHT block, NR2E3 ag-2, GalR3 antag)
COc1ccccc1OCc1ccc(C(=O)OCC2CCCO2)o1 (stereo not given)	GalR3 antag 14.6 | GalR3 conf inactive | HEK-CNG parental inactive
CCC(=O)Nc1ccccc1C(=O)C(=O)Nc1ccccc1	none
C/C(CCC1CC(C)(C)OC1=O)=N\NC(N)=S (stereo not given)	GalR3 antag 13 | GalR3 conf inactive | HEK-CNG parental inactive
NC1=CC(=O)c2cccc3cccc1c23	none (no result: COUP-TFII inh, NR2E3 ag-2, GalR3 antag)
CCOc1cc(/C=N/N=C(N)N)ccc1OCc1ccc(Cl)cc1	none

Assay outcomes from PubChem BioAssay.
